CHOP inhibitor: CHOP inhibition in unfolded protein response. CHO-K1 CHOP-promoter luciferase, tunicamycin-induced, 15-18 h. inhibition, % at 10 µM. actives 3.8% (n = 220,000). AID 2732;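 active = compounds that reduced the stress-induced luciferase reporter signal by more than about 70% of percent inhibition, limit read from the data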;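 note: 0% = tunicamycin plus vehicle and 100% = wells without tunicamycin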
Gli-Sufu block: antagonists of Gli-Sufu signaling | Sufu-KO-LIGHT fibroblasts, Gli luciferase reporter luminescence | inhibition, % at 5 µM | actives 0.74% (n = 340,000);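 active = inhibition above about 55%, limit read from the data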;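 note: 0% = DMSO-treated cells and 100% = wells with medium but no cells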
697 NFkB inh: lowers PMA/ionomycin-induced NF-kB signal in 697 B cells. 697 B-cell NF-kB luciferase reporter, 16 h. inhibition, % at 4 µM. actives 0.33% (n = 330,000). AID 435022; in the data active = inhibition above about 35%
XBP1 UPR activ: adaptive UPR (XBP1) activation; actives 0.33% (n = 330,000); CHO-XBP1 luciferase reporter, IRE1-XBP1 UPR activation, luminescence; percent of tunicamycin response, DMSO as zero; activation, % at 20 µM;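 active = versus positive control, 20 µM dose yields 30% or more activation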;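 note: 100% = tunicamycin at 10 µg/mL and 0% = DMSO only wells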
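Assay system: CHO-XBP1 luciferase reporter cells; Schedule: 6 h treatment, 37 °C; Detection: glow luminescence from Steady-Glo reagent; Benchmarks: high control tunicamycin 10 µg/mL final, low control DMSO vehicle only.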
UPR CHOP act: apoptotic UPR (CHOP) activation. CHO-CHOP luciferase reporter, luminescence; percent of tunicamycin response over DMSO baseline. activation, % at 10 µM. actives 0.34% (n = 330,000);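 active = at 10 µM dose, activation of 40% or more, normalized to positive control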;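 note: 100% = tunicamycin at 10 µg/mL and 0% = DMSO alone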
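Assay system: CHO-CHOP cells, stable luciferase reporter of PERK-eIF2a-CHOP signalling / Buffer or medium: F12 plus 10% serum / Compound dosing: one dose, 10 µM in 0.5% DMSO / Times: 6 h compound treatment, 37 °C / Technique: luciferase luminescence / Read-out: % reporter activation, DMSO baseline versus tunicamycin full activation / Benchmarks: tunicamycin and DMSO controls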
Jurkat NFkB inh: inhibitors of the PMA/ionomycin-induced NF-kB reporter in Jurkat cells; PMA/ionomycin-induced NF-kB luciferase reporter, luminescence; actives 0.53% (n = 330,000); inhibition, % at 4 µM; AID 435003; in the data active = inhibition above about 50%
* marks the source's active call; other numbers are inactive results; nt = not tested or not shown. In the library only some 3.9% were active in any assay of this set; here they are far more common.

SMILES	CHOP inhibitor	Gli-Sufu block	697 NFkB inh	XBP1 UPR activ	UPR CHOP act	Jurkat NFkB inh
CS(=O)(=O)N1CCC(C(=O)Nc2cccc(Br)c2)CC1	nt	19.0	4.0	-2.6	2.7	-1.8
O=C/C(=C\Nc1ccc(Cl)cn1)c1nc2cc(Cl)ccc2o1	75.0*	15.2	-17.0	2.3	0.1	-5.6
O=c1c2ccccc2cnn1-c1nc2ccccc2[nH]1	92.8*	81.2*	nt	nt	nt	nt
COc1ccc(Cc2nc3ccc(C(=O)NCC4COCCO4)cc3o2)cc1OC (centres undefined)	nt	-8.8	-7.6	1.4	3.2	10.7
Cc1cc(Oc2ccc(C#N)cc2)nc(NCc2ccccc2)n1	76.7*	5.8	-31.8	0.5	-3.2	-1.0
Cc1ccc2c(c1C)-c1c(ccc(C)c1C)C(=O)C2=O	nt	64.1*	nt	nt	nt	nt
C/C(=C\C(=O)c1ccc(Br)cc1)NCc1ccc(C)cc1	77.1*	-22.1	9.6	5.6	-1.7	-0.9
COc1ccc(/C=C/C(=O)c2cc(Cl)cc(Cl)c2O)c(OC)c1	70.6*	11.9	-12.4	3.7	5.8	10.5
CC1CC(C)CN(CCOc2ccccc2-c2ccccc2)C1 (centres undefined)	92.6*	-12.7	-10.6	0.5	1.6	-4.9
O=C(NNCc1ccccc1)c1ccccn1	nt	-37.5	nt	nt	nt	nt
CCOc1ccc(NC(=O)CNc2ccc(C)cc2Cl)cc1	90.8*	-18.1	17.4	0.3	3.0	6.7
C[C@H](CO)N1C[C@H](C)[C@@H](CN(C)Cc2ccncc2)Oc2c(NS(=O)(=O)c3cn(C)cn3)cccc2C1=O	nt	-14.1	16.2	-3.6	-0.5	1.9
Cc1ccc(NC(=O)CCNC(=O)c2ccc(Br)cc2)cc1S(=O)(=O)N1CCCCCC1	nt	13.0	4.3	-2.8	0.0	14.5
CCN(CC)c1ccc(NC(=O)Cn2cc3c(n2)CCC(C)C3)c(C)c1 (centres undefined)	78.9*	6.6	5.8	-2.8	-0.8	16.1
CCOC(=O)C(C)NC(=O)Cn1ncc2c(=O)oc3ccc(C)cc3c21 (centres undefined)	6.4	-1.9	16.4	0.0	1.1	0.2
CCOC(=O)c1cnc(-n2nc(C)cc2C)nc1NNc1cc(-c2ccccc2)nc(C)n1	74.3*	nt	-37.4	-3.1	14.0	4.9
Cn1nnnc1N=N/C(=N/Nc1ccccc1)c1ccccc1	70.5*	-0.6	-40.5	5.3	5.9	38.1
C=C1CCN([C@H](C(=O)OCc2cccc(C)c2)C(C)C)S(=O)(=O)c2ccccc21	14.4	3.0	-10.0	-0.1	2.2	-13.6
CN(CC(=O)Nc1nc2ccccc2s1)S(=O)(=O)c1ccc(Br)cc1	-1.5	nt	10.2	-2.1	-1.0	16.1
O=C(O)Cn1cc(/C=C/[N+](=O)[O-])c2ccccc21	-16.5	-1.9	19.1	-0.1	-0.9	4.0
